# Experimental data reported in PMC12394898 (Chemical Science, 2025).
# Like-named read-outs stand apart in the source and are kept apart here.
# Legend:
# MCF-7 = test: Cytotoxic activity, crystal violet staining; format: cell-based, human; details: read-out: IC50 MCF-7, MCF-7 cells, 96 hours incubation
# HT-29 [1] = test: Cytotoxic activity, crystal violet staining; format: cell-based, human; details: read-out: IC50 HT-29, HT-29 cells, 72 hours incubation
# A-549 = test: Cytotoxic activity, crystal violet staining; format: cell-based, human; details: read-out: IC50 A-549, A-549 cells, 72 hours incubation
# Stability in water = format: physicochemical; details: 4 mg in DMSO-d6 (0.4 mL) diluted with D2O to 0.5 mL, 48 hours
# [2] = target: T1, recombinant human TrxR (TrxR1) (Homo sapiens, UniProt Q16881); test: Thioredoxin reductase inhibition assay; format: biochemical
# T1 sequence (Q16881 1-499 isoform Q16881-5): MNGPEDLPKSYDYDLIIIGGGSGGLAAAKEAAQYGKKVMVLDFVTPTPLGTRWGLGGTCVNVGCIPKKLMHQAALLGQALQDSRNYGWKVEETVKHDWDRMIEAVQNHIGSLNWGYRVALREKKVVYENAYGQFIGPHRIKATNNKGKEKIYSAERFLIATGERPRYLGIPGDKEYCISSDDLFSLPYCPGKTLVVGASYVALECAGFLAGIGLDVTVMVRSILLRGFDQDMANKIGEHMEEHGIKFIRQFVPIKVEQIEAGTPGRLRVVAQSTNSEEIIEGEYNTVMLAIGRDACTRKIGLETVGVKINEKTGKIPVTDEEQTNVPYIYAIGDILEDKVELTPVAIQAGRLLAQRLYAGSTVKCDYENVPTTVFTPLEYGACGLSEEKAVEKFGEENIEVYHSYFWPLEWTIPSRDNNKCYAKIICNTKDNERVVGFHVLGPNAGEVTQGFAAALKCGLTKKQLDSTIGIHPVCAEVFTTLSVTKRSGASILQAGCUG
# [3] = test system: organoids from HGSOC tissues (HGSOC-PDTO1-4); test: Patient-Derived Organoid cytotoxicity assay; format: cell-based, human
# Method in brief: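 Patient-derived high-grade serous ovarian cancer tumor organoids (3D model) came from the C.R.O. biobank. Carboplatin, the standard treatment, served as positive control. Dose-response IC50 values were obtained per organoid line.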
# A2780 [4] = test: Cytotoxicity on ovarian cancer cell line; format: cell-based, human; details: read-out: IC50 A2780
# [5] = test system: organoids from colon cancer tissues (CRC-PDTO1-4); test: Patient-Derived Organoid cytotoxicity assay; format: cell-based, human
# Method in brief: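 Patient-derived colorectal cancer tumor organoids (3D model) came from the C.R.O. biobank. Oxaliplatin, the standard treatment, served as positive control. Dose-response IC50 values were obtained per organoid line.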
# A2780 [6] = details: read-out: average IC50 in A2780 ovarian cancer cells; literature value; cited from earlier work
# HT-29 [7] = details: read-out: average IC50 in HT-29 colon cancer cells; literature value; cited from earlier work
# [8] = 50 μM for 96 hours, compared to non-treated controls
# [9] = read-out: IC50 HGSOC-PDTO1, organoid HGSOC-PDTO1, 96 hours of treatment
# [10] = read-out: IC50 HGSOC-PDTO2, organoid HGSOC-PDTO2, 96 hours of treatment
# [11] = read-out: IC50 HGSOC-PDTO3, organoid HGSOC-PDTO3, 96 hours of treatment
# [12] = read-out: IC50 HGSOC-PDTO4, organoid HGSOC-PDTO4, 96 hours of treatment
# [13] = read-out: IC50 CRC-PDTO1, organoid CRC-PDTO1, 96 hours of treatment
# [14] = read-out: IC50 CRC-PDTO2, organoid CRC-PDTO2, 96 hours of treatment
# [15] = read-out: IC50 CRC-PDTO3, organoid CRC-PDTO3, 96 hours of treatment
# [16] = read-out: IC50 CRC-PDTO4, organoid CRC-PDTO4, 96 hours of treatment
Molecule,IC50 (MCF-7) [µM],IC50 (HT-29 [1]) [µM],IC50 (A-549) [µM],further results
"CC(=O)OC[C@H]1O[C@@H]([S-])[C@H](OC(C)=O)[C@@H](OC(C)=O)[C@@H]1OC(C)=O.CCP(CC)CC.[Au+] [Auranofin, reference compound]",1.5 ± 0.2,4.9 ± 0.5,3.7 ± 0.4,–
[Au(MonoIPent)Se(C6H5)] [1m],0.27 ± 0.04,0.35 ± 0.05,0.27 ± 0.03,"stability in water (Stability in water): No change; IC50 ([2]; read-out: TrxR inhibition average IC50, recombinant human TrxR, 75 min at 37 °C): 0.18 ± 0.05 µM; brightfield appearance of HGSOC PDTOs after treatment [3, 8]: visible reductions in organoid size, density, and structural integrity; IC50 [3, 9]: 17 ± 8 µM; IC50 [3, 10]: 4 ± 2 µM; IC50 [3, 11]: 6 ± 2 µM; IC50 [3, 12]: 7 ± 5 µM; IC50 (A2780 [4]): 0.4 ± 0.1 µM; brightfield appearance of CRC PDTOs after treatment [5, 8]: visible reductions in organoid size, density, and structural integrity; IC50 [5, 13]: 13 ± 9 µM; IC50 [5, 14]: 6 ± 2 µM; IC50 [5, 15]: 3.4 ± 0.5 µM; IC50 [5, 16]: 9 ± 5 µM"
"Cc1c(C)n(-c2c(C(C)C)cccc2C(C)C)[c](=[Au][Se]c2ccccc2)n1-c1c(C(C)C)cccc1C(C)C [1d, [Au(IPr^Me)Se(C6H5)]]",6.1 ± 0.3,> 100,> 100,–
[Au(ImPyIPr)Se(C6H5)] [1i],4.3 ± 0.4,12.6 ± 0.8,5.97 ± 0.08,–
"CC(C)c1cccc(C(C)C)c1-n1ccn(-c2c(C(C)C)cccc2C(C)C)[c]1=[Ag][Se]c1ccccc1 [1q, [Ag(IPr)Se(C6H5)]]",0.9 ± 0.2,1.2 ± 0.3,0.8 ± 0.1,–
"Cc1cc(C(c2ccccc2)c2ccccc2)c(-n2ccn(-c3c(C(c4ccccc4)c4ccccc4)cc(C)cc3C(c3ccccc3)c3ccccc3)[c]2=[Au][Se]c2ccccc2)c(C(c2ccccc2)c2ccccc2)c1 [1c, [Au(IPr*)Se(C6H5)]]",> 100,> 100,> 100,–
"CC(C)c1cccc(C(C)C)c1-n1ccn(-c2c(C(C)C)cccc2C(C)C)[c]1=[Au][Se]c1ccccc1 [1a, [Au(IPr)Se(C6H5)]]",3.6 ± 0.5,3.1 ± 0.5,4.5 ± 0.9,stability in water (Stability in water): No change; inhibition of the enzyme (TrxR1) ([2]; highest applied dosage of 100 μM): did not show any inhibition
[Au(IPr)Se(C6H4CF3)] [2a],48 ± 5,88 ± 8,55 ± 10,–
"N.N.[Cl][Pt][Cl] [Cisplatin, reference compound]",5.3 ± 0.8,7 ± 0.5,3 ± 0.4,IC50 (A2780 [4]): 1 µM
"CCC(CC)c1cccc(C(CC)CC)c1-n1ccn(-c2c(C(CC)CC)cccc2C(CC)CC)[c]1=[Au][Se]c1ccccc1 [1l, [Au(IPent)Se(C6H5)]]",> 100,> 100,> 100,–
"N.N.O=C([O-])C1(C(=O)[O-])CCC1.[Pt+2] [Carboplatin, reference compound]",–,–,–,"IC50 (A2780 [6]): 8 µM; IC50 [3, 9]: 3.5 ± 0.7 µM; IC50 [3, 10]: 3 ± 1 µM; IC50 [3, 11]: > 100 µM; IC50 [3, 12]: > 100 µM"
"CC(C)c1cccc(C(C)C)c1-n1ccn(-c2c(C(C)C)cccc2C(C)C)[c]1=[Cu][Se]c1ccccc1 [1p, [Cu(IPr)Se(C6H5)]]",0.4 ± 0.3,1 ± 0.3,0.7 ± 0.1,–
"Cc1cc(C)c(N2CCN(c3c(C)cc(C)cc3C)[C]2=[Au][Se]c2ccccc2)c(C)c1 [1k, [Au(SIMes)Se(C6H5)]]",4.4 ± 0.1,9.9 ± 0.3,6.3 ± 0.6,–
[Au(PPh3)Se(C6H5)] [1o],1.7 ± 0.08,2.8 ± 0.2,2.9 ± 0.4,–
"CC(C)c1cccc(C(C)C)c1N1CCN(c2c(C(C)C)cccc2C(C)C)[C]1=[Au][Se]c1ccccc1 [1b, [Au(SIPr)Se(C6H5)]]",> 100,> 100,> 100,–
"O=C1[O][Pt]2([NH][C@@H]3CCCC[C@H]3[NH]2)[O]C1=O [Oxaliplatin, reference compound]",–,–,–,"IC50 [5, 13]: 1.4 ± 0.9 µM; IC50 [5, 14]: 4 ± 1 µM; IC50 [5, 15]: > 100 µM; IC50 [5, 16]: > 100 µM; IC50 (HT-29 [7]): 7 µM"
[Au(MeIMes)Se(C6H5)] [1h],3.4 ± 0.6,4 ± 1,4 ± 0.5,–
[Au(BzIPr)Se(C6H5)] [1f],1.9 ± 0.4,1.08 ± 0.05,0.32 ± 0.04,–
[Au(MeIPr)Se(C6H5)] [1g],2.4 ± 0.5,2.2 ± 0.5,1.5 ± 0.3,–
